The record followed here is ChEMBL document CHEMBL1146075, “Synthesis and anti-BVDV activity of acridones as new potential antiviral agents” (J Med Chem, 2006).

Converted amounts (≈) assume the structure as drawn. The source made the active and inactive calls. The rule behind the calls is not given here.

Test [1] relates to Human immunodeficiency virus 2. Put plainly: Antiviral activity against HIV2 ROD in MT4 cells. Format: functional, organism-based.
The next test deals with Human respirovirus 3. The test can be described thus: Antiviral activity against parainfluenza3 virus in vero cells. In kind it is functional, organism-based.
Another test deals with Vaccinia virus. Put plainly: Antiviral activity against vaccinia virus in E6SM cells. In kind it is functional, organism-based. As to conditions: Orthopoxvirus vaccinia.
Test [2] concerns Human immunodeficiency virus 1. Put plainly: Antiviral activity against HIV1 3B in MT4 cells. In kind it is functional, organism-based.
Test [3] has as its system Mammalian orthoreovirus 1. The test can be described thus: Antiviral activity against Reovirus1 in vero cells. Format: functional, organism-based.
The next test concerns Sindbis virus. The test can be described thus: Antiviral activity against sindbis virus in vero cells. In kind it is functional, organism-based.
The test system of another test is Human alphaherpesvirus 2. The test can be described thus: Antiviral activity against HSV2 G in E6SM cells. In kind it is functional, organism-based.
The next test has as its system Coxsackievirus B4. Put plainly: Antiviral activity against coxsackie virus B4 in vero cells. In kind it is functional, organism-based.
Test [4] relates to MDBK441. The test can be described thus: Cytotoxicity against MDBK cells. Format: functional. As to conditions: Bos taurus. The method in brief: (§1)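 Cells seeded the day before, then given serial compound dilutions and left to proliferate 3 days at 37 °C. MDBK: 10^4/well in MEM-FCS. Huh 5-2: 5 × 10^3/well in complete DMEM. Cell number read by MTS/PMS. CC50 is the concentration inhibiting cell growth by 50%.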

A further test relates to Punta Toro virus. Put plainly: Antiviral activity against Punta Toro virus in vero cells. Format: functional, organism-based.
Test [5] deals with Vesicular stomatitis virus. The test can be described thus: Antiviral activity against vesicular stomatitis virus in E6SM cells. In kind it is functional, organism-based.
Test [6] concerns Human betaherpesvirus 5. The test can be described thus: Antiviral activity against HCMV AD169 in human embryonic lung cells. Format: functional, organism-based.
Test [7] relates to MDBK441. Put plainly: Selectivity index (CC50/EC50) for inhibition of VP32947-resistant BVDV in MDBK cells. In kind it is functional. The method in brief:
(§2)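 SI = CC50/EC50. EC50 comes from a 5-day Giemsa-stained CPE assay in MDBK cells at MOI 0.5; CC50 from a 3-day MTS/PMS proliferation assay. Means of at least three experiments. Line 10 uses the NADL F224S mutant.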

For test [8], the system named is Respiratory syncytial virus. Put plainly: Antiviral activity against respiratory syncytial virus […] in HeLa cells. In kind it is functional, organism-based.
In test [9] the test system is Bovine viral diarrhea virus 1. The test can be described thus: Antiviral activity against VP32947-resistant BVDV in MDBK cells. Format: functional, organism-based. Conditions: Bovine viral diarrhea virus isolates and strains. The method in brief: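 MDBK cells seeded 20 × 10^3/well in MEM with 5% heat-inactivated FCS, confluent after 24 h; serial 3-fold compound dilutions added, then virus at MOI 0.5 (line 2: NADL F224S mutant). 5 days at 37 °C, then ethanol fixation and Giemsa staining. CPE scored microscopically 0–10 per well. EC50 by logarithmic interpolation; mean ± SD of at least three experiments.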

Test [10] concerns MDBK441. Put plainly: Inhibition of BVDV NADL RNA production in MDBK cells. Format: functional, cell-based. As to conditions: Bos taurus. The gist of the method: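 Viral RNA came from supernatant, total cellular RNA by kit. One-step TaqMan RT-qPCR: UNG 50 °C 2 min; RT 60 °C 30 min; 95 °C 5 min; 40 cycles of 94 °C 20 s and 62 °C 1 min. Three replicate reactions per sample.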

For test [11], the system named is MDBK441. The test can be described thus: Inhibition of BVDV NADL production in MDBK cells. Format: functional, cell-based. Conditions: Bos taurus. The method in brief: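 Supernatants were titrated on MDBK cells seeded at 5 × 10^3/well (10–15% confluent). Cells were infected 24 h later with 10-fold serial dilutions and, after 4 days, ethanol-fixed and Giemsa-stained. CPE was read microscopically; titre by Reed–Muench, as CCID50/mL.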

Test [12] has as its system MDBK441. The test can be described thus: Selectivity index (CC50/EC50) for inhibition of BVDV NADL in MDBK cells. Format: functional. The gist of the method: as §2
In a further test the test system is Human alphaherpesvirus 1. Put plainly: Antiviral activity against HSV1 KOS in E6SM cells. In kind it is functional, organism-based.
The test system of a further test is Huh-5-2. The test can be described thus: Cytotoxicity against human hepatoma Huh5-2 cells. In kind it is functional. The method in brief:
as §1

Test [13] concerns Human betaherpesvirus 5. Put plainly: Antiviral activity against HCMV Davis in human embryonic lung cells. Format: functional, organism-based.

As a reminder, the CC50 is the concentration giving 50% cytotoxicity. Broadly, the EC50 is the concentration needed to bring the measured effect to its halfway point. A low value points to a more potent agent. As to `Cn1c2cc(N3CCN(c4ccccn4)CC3)c(N)cc2c(=O)c2c(O)cc(O)cc21`, the result (in test [1]; in the test with Human respirovirus 3; in the test on Vaccinia virus; in [2]; in [3]; in the test with Sindbis virus) was inactive. Further, the result (in the test with Human alphaherpesvirus 2; with Coxsackievirus B4; in the test on Punta Toro virus; in test [5]; in the test with Human betaherpesvirus 5 [6]; in test [8]) was inactive. Besides, the outcome in the test on Human alphaherpesvirus 1 and with Human betaherpesvirus 5 [13] was inactive. Moreover, the values for the CC50 in the test with MDBK441 [4] and in the test with Huh-5-2 were > 100 µg/mL and 21 µg/mL (≈ 50.3 µM), respectively. Besides, the Selectivity index with MDBK441 [7] is >45; in the test on MDBK441 [12], >200. In addition, the EC50 was found to be 2.24 µg/mL (≈ 5.37 µM) in test [9], 2.3 µg/mL (≈ 5.51 µM) in the test with MDBK441 [10] and 2.01 µg/mL (≈ 4.81 µM) in the test on MDBK441 [11].
